From ChEMBL document CHEMBL3576792, “Enhancement of antibiotic activity against multidrug-resistant bacteria by the efflux pump inhibitor 3,4-dibromopyrrole-2,5-dione isolated from a Pseudoalteromonas sp” (J Nat Prod, 2015)
≈ marks a conversion by molar mass, not a printed value. Calls of active or inactive are those of the source. No cut-off for these calls is given here.

Columns and labels:
[1] = test system: Escherichia coli; assay: Potentiation of piperacillin-induced antibacterial activity Escherichia coli transformed with plasmid carrying MG1655 deltaBC/pXYM assessed as piperacillin MIC by p-iodonitrotetrazolium chloride colorimetric assay; type: functional
Outline: (§1)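 Checkerboard microdilution in Mueller-Hinton broth: two-fold dilutions of antibiotic crossed with dilutions of test compound above, at and below their MICs. Growth was read by INT colorimetric assay, with MIC as the lowest concentration showing no visible growth. FICs and FIC index were derived from these MICs. ΔBC/pABM and ΔBC/pXYM strains were grown with 100 μg/mL ampicillin and 1 mM IPTG.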

[2] = test system: Escherichia coli; assay: (§2) Inhibition of AcrAB-TolC pump in Escherichia coli AG100 assessed as increase in intracellular H33342 fluorescence after 60 mins by efflux inhibition assay; type: cell-based
Outline: (§3)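 AG100 (wild-type K-12) or AG100A (ΔacrAB) cells were grown in Luria broth at 37 °C and 200 rpm to OD600 1.0, PBS-washed and diluted to OD600 0.3. Cells took up 2.5 μM Hoechst 33342 with 22 mM glucose at 37 °C for about 30 min, then compound (0.06–64 μg/mL) or PAβN (15.6 μg/mL) was added. Fluorescence (Ex 350/Em 460 nm) was followed for 60 min and corrected for background. The last four time points were compared to dye-only control by ANOVA with Dunnett's test, run in duplicate.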

[3] = as §2; type: cell-based; details: AG100, 1 h; outline: as §3
[4] = test system: Escherichia coli; assay: Potentiation of erythromycin-induced antibacterial activity Escherichia coli AG102 overexpressing AcrAB-TolC assessed as erythromycin MIC by p-iodonitrotetrazolium chloride colorimetric assay; type: functional; outline: as §1
[5] = test system: Escherichia coli; assay: Potentiation of piperacillin-induced antibacterial activity Escherichia coli transformed with plasmid carrying MG1655 deltaBC/pABM assessed as piperacillin MIC by p-iodonitrotetrazolium chloride colorimetric assay; type: functional, organism-based; outline: as §1
[6] = test system: Escherichia coli; assay: Potentiation of chloramphenicol-induced antibacterial activity Escherichia coli transformed with plasmid carrying MG1655 deltaBC/pABM by p-iodonitrotetrazolium chloride colorimetric assay; type: functional
[7] = test system: Escherichia coli; assay: Potentiation of oxacillin-induced antibacterial activity Escherichia coli AG102 overexpressing AcrAB-TolC by p-iodonitrotetrazolium chloride colorimetric assay; type: functional, organism-based; outline: as §1
[8] = test system: Escherichia coli; assay: Potentiation of levofloxacin-induced antibacterial activity Escherichia coli AG102 overexpressing AcrAB-TolC assessed as levofloxacin MIC by p-iodonitrotetrazolium chloride colorimetric assay; type: functional; outline: as §1
[9] = test system: Escherichia coli; assay: Potentiation of tetracycline-induced antibacterial activity Escherichia coli AG102 overexpressing AcrAB-TolC by p-iodonitrotetrazolium chloride colorimetric assay; type: functional
[10] = test system: Escherichia coli K-12; assay: Inhibition of AcrAB-TolC pump in Escherichia coli K-12 AG100 assessed as increase in H33342 accumulation at 64 ug/ml after 60 mins by accumulation assay
[11] = test system: Escherichia coli; assay: Potentiation of levofloxacin-induced antibacterial activity Escherichia coli transformed with plasmid carrying MG1655 deltaBC/pXYM assessed as levofloxacin MIC by p-iodonitrotetrazolium chloride colorimetric assay; type: functional; outline: as §1
[12] = test system: Escherichia coli; assay: Potentiation of chloramphenicol-induced antibacterial activity Escherichia coli AG102 overexpressing AcrAB-TolC assessed as chloramphenicol MIC by p-iodonitrotetrazolium chloride colorimetric assay; type: functional; outline: as §1
[13] = test system: Escherichia coli; assay: Potentiation of oxacillin-induced antibacterial activity Escherichia coli transformed with plasmid carrying MG1655 deltaBC/pABM assessed as oxacillin MIC by p-iodonitrotetrazolium chloride colorimetric assay; type: functional, organism-based; outline: as §1
[14] = test system: Escherichia coli; assay: Potentiation of levofloxacin-induced antibacterial activity Escherichia coli AG102 overexpressing AcrAB-TolC MIC by p-iodonitrotetrazolium chloride colorimetric assay; type: functional
[15] = test system: Escherichia coli; assay: Potentiation of chloramphenicol-induced antibacterial activity Escherichia coli transformed with plasmid carrying MG1655 deltaBC/pXYM assessed as chloramphenicol MIC by p-iodonitrotetrazolium chloride colorimetric assay; type: functional; outline: as §1
[16] = test system: Escherichia coli K-12; assay: Inhibition of AcrAB-TolC pump in Escherichia coli K-12 AG100 assessed as […] at 16 ug/ml after 60 mins by accumulation assay
Outline: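 AG100 (wild-type K-12) or AG100A (ΔacrAB) grown in Luria broth at 37 °C and 200 rpm to OD600 1.0, PBS-washed, diluted to OD600 0.3. Cells given 2.5 μM H33342 with 22 mM glucose at 37 °C for ~30 min until stable, then compound (0.06–64 μg/mL) added. Fluorescence (Ex 350/Em 460) read for 60 min, background subtracted. Final 4 time points averaged; one-way ANOVA/Dunnett vs Hoechst-only; n = 8.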

[17] = test system: Escherichia coli; assay: Potentiation of oxacillin-induced antibacterial activity Escherichia coli transformed with plasmid carrying MG1655 deltaBC/pXYM by p-iodonitrotetrazolium chloride colorimetric assay; type: functional
[18] = test system: Escherichia coli; assay: Potentiation of erythromycin-induced antibacterial activity Escherichia coli transformed with plasmid carrying MG1655 deltaBC/pXYM by p-iodonitrotetrazolium chloride colorimetric assay; type: functional
[19] = test system: Escherichia coli K-12; assay: Inhibition of AcrAB-TolC pump in Escherichia coli K-12 AG100 assessed as increase in intracellular H33342 fluorescence at 4 ug/ml after 60 mins by efflux inhibition assay; type: cell-based
Outline: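 Washed AG100 cells loaded for 60 min with 2.5 μM H33342 plus compound (no glucose, 25 °C). They were then pelleted, resuspended in ice-cold PBS and re-exposed to the same compound concentrations with or without glucose at 37 °C. Fluorescence (Ex 350/Em 460) followed for 30 min, no-glucose values subtracted, data normalized to loaded cells.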

[20] = test system: Escherichia coli; assay: Potentiation of chloramphenicol-induced antibacterial activity Escherichia coli AG102 overexpressing AcrAB-TolC by p-iodonitrotetrazolium chloride colorimetric assay; type: functional
[21] = test system: Escherichia coli; assay: Antibacterial activity against Escherichia coli AG102 overexpressing AcrAB-TolC by p-iodonitrotetrazolium chloride colorimetric assay; type: functional
Outline: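 Two-fold broth microdilution in Mueller-Hinton broth, read by p-iodonitrotetrazolium chloride colorimetric assay. MIC is the lowest concentration giving no visible growth. MG1655 ΔacrB ΔtolC strains carrying pABM or pXYM were always cultured with 100 μg/mL ampicillin and 1 mM IPTG. Medium, inoculum and 1% DMSO (final) served as negative control.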

[22] = test system: Escherichia coli; assay: Potentiation of oxacillin-induced antibacterial activity Escherichia coli transformed with plasmid carrying MG1655 deltaBC/pABM by p-iodonitrotetrazolium chloride colorimetric assay; type: functional, organism-based; outline: as §1
[23] = test system: Escherichia coli K-12; assay: Inhibition of AcrAB-TolC pump in Escherichia coli K-12 AG100 assessed as increase in intracellular H33342 fluorescence at 16 ug/ml after 60 mins by efflux inhibition assay; type: cell-based; outline: as §3
[24] = test system: Escherichia coli; assay: Effect on intracellular H33342 accumulation in Escherichia coli AG100A delta acrAB mutant at 64 ug/ml after 60 mins by accumulation assay; type: functional
Outline: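 Cells grown in Luria broth at 37 °C, 200 rpm to OD600 1.0, then washed twice in PBS and diluted in glucose-free PBS to OD600 0.3. H33342 was used at 2.5 μM with 22 mM glucose at 37 °C and allowed to accumulate for ~30 min. Compound was then added and fluorescence (Ex 350/Em 460 nm) followed for 60 min. Values are the mean RFU of the final 4 min, after media-plus-compound background was subtracted. Run in duplicate, n = 8.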

In the case of `O=C1NC(=O)C(Br)=C1Br`, the MIC [1] is reported as 256 µg/mL, the inhibition [2] is reported as “Dose-dependent effect” and the IC50 [3] is reported as 0.79 µg/mL (≈ 3.1 µM). The MIC [4] was 128 µg/mL, the MIC [5] was “inactive” and the fractional inhibitory concentration index (FICI) [6] was 0.75. The “fractional inhibitory concentration index (FICI)” value [7] was “inactive”, the MIC [8] was 128 µg/mL and the “fractional inhibitory concentration index (FICI)” value [9] was 0.31. For the same compound, the RFU [10] was 1200, the MIC [11] was 32 µg/mL and the MIC [12] was 64 µg/mL. For the same compound, the MIC [13] was “inactive”, the “fractional inhibitory concentration index (FICI)” value [14] was 0.36 and the MIC [15] was 64 µg/mL. The RFU [16] was 1170, the “fractional inhibitory concentration index (FICI)” value [17] was 0.27 and the “fractional inhibitory concentration index (FICI)” value [18] was 0.31. The RFU [19] was -101, the fractional inhibitory concentration index (FICI) [20] was 0.5 and the MIC [21] was 256 µg/mL (≈ 1000 µM). For the same compound, the “fractional inhibitory concentration index (FICI)” value [22] was “inactive”, the RFU [23] was -34 and the RFU [24] was 1090.
